Reference: BindingDB's records for doi:10.1016/j.bmc.2014.05.061 (Academy of Sciences of The Czech Republic, 2014)
pKi: −log10 of the molar value.

Target: Glutamate carboxypeptidase 2 (Homo sapiens, UniProt Q04609)
Experiment: Inhibition of human recombinant N-terminal Avi-tagged glutamate carboxypeptidase 2 extracellular domain (44 to 750 amino acids) using pteroyl-di-L-glutamate substrate by HPLC method
Outline: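 Avi-GCPII (0.2 ng) in 25 mM Bis-Tris propane, 150 mM NaCl, 0.001% octaethylene glycol monododecyl ether, pH 7.4, preincubated with inhibitor (ten concentrations) 5 min at 37 °C. Reaction started with pteroyl-di-L-glutamate (20 µl of 4 µM stock), run 20 min at 37 °C, stopped with 2-PMPA. Substrate and product separated by isocratic HPLC, detected at 281 nm; IC50 from full curves, Ki mean ± SD, duplicate or triplicate.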

Sequence of Glutamate carboxypeptidase 2 (Q04609 whole entry, the tested form may be a part): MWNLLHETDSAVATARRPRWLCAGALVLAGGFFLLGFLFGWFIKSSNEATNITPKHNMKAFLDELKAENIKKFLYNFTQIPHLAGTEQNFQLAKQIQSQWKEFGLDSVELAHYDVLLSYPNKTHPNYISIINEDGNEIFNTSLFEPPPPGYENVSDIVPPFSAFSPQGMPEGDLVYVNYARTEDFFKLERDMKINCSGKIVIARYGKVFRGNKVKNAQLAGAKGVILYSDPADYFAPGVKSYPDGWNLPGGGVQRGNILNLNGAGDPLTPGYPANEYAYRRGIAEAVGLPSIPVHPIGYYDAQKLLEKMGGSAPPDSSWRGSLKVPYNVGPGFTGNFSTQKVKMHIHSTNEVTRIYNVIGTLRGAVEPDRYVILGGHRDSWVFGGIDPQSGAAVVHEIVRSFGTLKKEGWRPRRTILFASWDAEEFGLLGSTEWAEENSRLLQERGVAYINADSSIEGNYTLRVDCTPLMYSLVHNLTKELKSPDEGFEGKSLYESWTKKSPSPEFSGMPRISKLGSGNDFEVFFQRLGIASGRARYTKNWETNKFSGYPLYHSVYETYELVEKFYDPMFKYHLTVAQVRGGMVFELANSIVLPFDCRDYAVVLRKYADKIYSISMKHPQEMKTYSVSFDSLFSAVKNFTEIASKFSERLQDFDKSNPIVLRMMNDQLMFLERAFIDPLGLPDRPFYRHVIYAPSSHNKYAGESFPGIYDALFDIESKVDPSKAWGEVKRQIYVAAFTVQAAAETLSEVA

O=C(O)CC[C@H](NC(=O)N[C@@H](CCCCNC(=O)Nc1ccc(Br)cc1OCCNC(=O)CCOCCOCCOCCOCCOCCOCCOCCOCCOCCOCCOCCOCCNC(=O)CCCC[C@@H]1SC[C@@H]2NC(=O)N[C@@H]21)C(=O)O)C(=O)O
pKi: 9.66
